Assay results taken from PubChem BioAssay AID617 (SRMLSC, 2007).
The campaign covered roughly 1,300 compounds. About 1,200 (92%) were called active. No rule for the calls is given here. The set was probably picked from earlier hits. A selection follows. Measured potencies and affinities stand elsewhere.

assay: E. coli ΔtolC antibacterial growth inhibition – strain BW25113 ΔtolC::kan, dose response (AID 617); conditions: OD615, at 100 µM (top of the series)
How it was run: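 Material: E. coli BW25113 ΔtolC::kan bacteria; input: inoculum from 1:1000-diluted 1.5 h subculture; medium: kanamycin-containing LB broth, 50 µg/mL; dosing: compounds in serially diluted dose-response series; incubation: 20 h exposure at 37 °C; measured by: absorbance at 615 nm; control set: chloramphenicol control, 30 µM final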

outcome, inactive:
O=C(COc1ccc(Cl)cc1)Nc1nc(-c2cccs2)cs1
COc1cc(C(=O)Nc2nc(-c3cccs3)cs2)cc(OC)c1OC
CC(C)n1c(C(=O)OCC(=O)NCc2ccc3c(c2)OCO3)cc2occc21
CCOC(=O)c1c(N)sc2c(OC)c(Br)ccc12
O=C(C1CCN(Cc2cc(Cl)ccc2O)CC1)N1CCN(Cc2ccccc2)CC1
CCCCCCn1c(CN2CCCC(C)C2)nc2c1c(=O)n(C)c(=O)n2C (stereo not drawn)
Cc1ccc(N(CC(=O)Nc2ccc3c(c2)OCCO3)S(=O)(=O)c2c(C)noc2C)cc1
COc1ccccc1N1CCN(C(=O)c2cc(-c3ccc(Br)cc3)on2)CC1
COc1ccccc1N1CCN(C(=O)c2oc3cc(C)c(C)cc3c2C)CC1
Cc1ccc(-c2noc(CCC(=O)N3CCN(c4cccc(C(F)(F)F)c4)CC3)n2)cc1
Cc1ccc(-c2nnn(CC(=O)N(Cc3cccs3)C(C(=O)NC(C)(C)C)c3ccco3)n2)o1 (stereo not drawn)
Cc1ccc(-c2noc(CN3CCN(c4ccccc4F)CC3)n2)cc1
C=C(C)COc1ccc(-c2[nH]ncc2-c2ccc(OC)c(OC)c2)c(O)c1
COc1ccc(-c2cnc(N)n2CC2CCCO2)cc1 (stereo not drawn)
COc1cc(OC)cc(-n2nnnc2SCC(=O)N2CCCc3ccccc32)c1
Cn1c(-c2ccc3c(c2)OCO3)cnc1N
CCCCCc1c(C)nc(Nc2ccccc2)[nH]c1=O
Cc1nn(-c2ccccc2)c2[nH]c(=O)c(CNCc3ccc4c(c3)OCO4)cc12
CCOC(=O)C1(N(CC)CC)Sc2cc(C)ccc2NC1=O (stereo not drawn)
Cc1cc(=O)oc2c1ccc1oc(/C(=N/O)c3ccccc3)c(C)c12
CN(C)Cc1nc2c(c(=O)[nH]1)C1(CCCCC1)Cc1ccccc1-2
Clc1ccc(Cn2ncc3c(N4CCCCC4)ncnc32)c(Cl)c1
COc1ccc(-c2csc(N(CC3CCCO3)C(=O)c3ccco3)n2)cc1 (stereo not drawn)
CN1/C(=C\C(=O)c2cccs2)Sc2ccccc21
CCOC(=O)c1ccc(NS(=O)(=O)c2ccc(SC)cc2)cc1
O=C(c1cc(C2CC2)on1)N1CCN(C(c2ccccc2)c2ccccc2)CC1
CC(C)n1c2ccccc2c2nc3ccccc3nc21
CCOC(=O)C1CCN(Cc2cn[nH]c2-c2ccc(C)cc2)CC1
